In the library only some 2.2% were active in any assay of this set; here they are far more common.
E-sel TNF inh: blocks E-selectin expression induced by TNF alpha; inhibition, % at 2 µM; HUVEC TNFa-induced E-selectin immunofluorescence, high content; hit rate 0.71% among 120,000;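 active means inhibition above the batch mean plus 3 SD, and confirmed as a hit on visual image review, cut at about 43% in these data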;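 further: 0% = TNF-stimulated DMSO wells and 100% = unstimulated control wells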
PLK1 kinase inh: inhibitors of human PLK1 kinase; hit rate 0.53% among 97,000; P53350; inhibition, % at 10 µM; recombinant PLK1 kinase, TR-FRET peptide phosphorylation; AID 619;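 active means inhibition of 50% or more in the single-concentration screen; inactive means inhibition below 50%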;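 further: 0% = DMSO max control and 100% = H-89 dihydrochloride min control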
Target sequence (P53350 whole entry, looked up): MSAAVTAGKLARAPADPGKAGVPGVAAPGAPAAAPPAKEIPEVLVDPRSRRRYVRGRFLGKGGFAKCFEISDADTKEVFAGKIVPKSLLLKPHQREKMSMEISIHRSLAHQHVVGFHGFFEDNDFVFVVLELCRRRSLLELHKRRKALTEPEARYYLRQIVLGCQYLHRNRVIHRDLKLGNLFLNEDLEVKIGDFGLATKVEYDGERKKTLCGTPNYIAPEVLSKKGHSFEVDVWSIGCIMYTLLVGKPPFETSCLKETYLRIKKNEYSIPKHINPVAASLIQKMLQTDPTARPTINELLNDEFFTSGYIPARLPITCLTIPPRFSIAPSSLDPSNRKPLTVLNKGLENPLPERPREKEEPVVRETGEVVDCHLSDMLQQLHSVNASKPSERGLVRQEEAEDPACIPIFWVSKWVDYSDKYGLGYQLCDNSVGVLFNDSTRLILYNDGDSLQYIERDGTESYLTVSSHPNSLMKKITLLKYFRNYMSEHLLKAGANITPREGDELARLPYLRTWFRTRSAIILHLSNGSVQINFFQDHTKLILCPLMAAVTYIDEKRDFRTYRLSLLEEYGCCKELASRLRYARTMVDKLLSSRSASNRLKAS
Plk1 PBD FP: inhibitors of human Plk1 polo box domain binding; inhibition, %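 (tested at about 20 µM)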; P53350; Plk1 PBD phosphopeptide binding, fluorescence polarization; hit rate 0.13% among 97,000; in the data active means inhibition above about 34%, passing the limit was not always enough
Rev-RRE block: HIV Rev-RRE protein-RNA interaction inhibition; hit rate 0.79% among 97,000; inhibition, % at 8 µM; P05866; AID 704; Rev peptide-RRE RNA binding, FRET;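 active means inhibition above the screen-wide mean plus 3 SD, cut at about 35% in these data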;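 further: 0% = median DMSO wells and 100% = median Neomycin B control wells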
Target sequence (P05866 whole entry, looked up): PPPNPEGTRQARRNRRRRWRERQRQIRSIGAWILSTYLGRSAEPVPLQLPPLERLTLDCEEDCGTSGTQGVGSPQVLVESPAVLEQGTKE
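Test system: Cy5-tagged RRE RNA duplex with fluorescein-tagged Rev peptide | Read-out: % inhibition of FRET ratio versus controls | Probe or stimulus: Labelled Rev peptide | Incubation: 5 min RNA-compound premix plus 15 min binding step, 25 °C | Technique: FRET fluorescence readout | Benchmarks: DMSO low control, neomycin B high control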
FAK inh: blocks human focal adhesion kinase activity | hit rate 0.84% among 97,000 | inhibition, %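 (tested at 7 µM)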 | Q05397 | biochemical FAK kinase activity assay;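 further: 0% = DMSO and 100% = reference compound high control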
cytoskel mod: modifiers of cytoskeleton assembly. HUVEC TNFa F-actin phalloidin imaging, high content. inhibition, % at 2 µM. hit rate 0.18% among 91,000. AID 836;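 active means inhibition above the batch mean plus 3 SD and confirmed as a hit by visual image inspection, cut at about 30% in these data, passing the limit was not always enough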
FAK inh conf: confirmation of human focal adhesion kinase (FAK) inhibitors; shares compounds with FAK inh; FAK kinase biochemical inhibition assay; inhibition, % at 7 µM; hit rate 28% among 750; AID 794
An asterisk follows results filed as active; / = no result given; [ ] = remark or other dose. Unless noted, no stated cut-off is given here; in the data, active means inhibition above about 19%; inactive means the rest.

SMILES | E-sel TNF inh | PLK1 kinase inh | Plk1 PBD FP | Rev-RRE block | FAK inh | cytoskel mod | FAK inh conf
CC(C)(C)c1nc(SCC(=O)Nc2ccc3c(c2)OCCO3)c2ccccc2n1 | -7.5 | -30.7 | -22.8 | -4.0 | 19.4* | -15.0 | 8.0
CC(C)(C)NC(=O)C(c1ccncc1)N(C(=O)c1csnn1)c1cccc2ccccc12 (stereo unspecified) | -3.9 | / | / | / | / | / | /
O=C(N/N=C/C=C/c1ccccc1)c1cc2c(ccc3ccccc32)o1 | 23.3 | -8.2 | 10.9 | -20.7 | 41.9* | -1.7 | 17.4
Cc1ccc(C(=O)O/N=C\c2ccc(N3CCCCC3)c([N+](=O)[O-])c2)cc1 | -24.6 | -12.9 | -24.7 | 14.0 | -1.9 | -26.1 | /
O=c1cc(-c2ccccc2)c2ccccc2[nH]1 | 65.0* | -5.8 | 15.5 | 7.7 | 19.4* | -30.3 | -0.9
O=C(COc1ccccc1)Nc1cccc(-c2nc3cc4ccccc4cc3[nH]2)c1 | 0.1 | -15.4 | -2.4 | 14.7 | 9.0 | -30.2 | /
O=C(NCCO)c1cccc(Nc2nc(-c3ccccc3)c3cc(Cl)ccc3n2)c1 | -13.3 | -4.8 | 17.4 | -0.5 | 33.4* | 1.8 | 0.9
COc1ccccc1N=CC1=C(O)CC(c2ccccc2)CC1=O (stereo unspecified) | 57.0 | / | / | / | / | / | /
Cc1cc(C)n(-c2ccc(Cl)c(C(=O)O)c2)n1 | -19.6 | / | / | / | / | / | /
Cc1[nH]c2ccccc2c1C(=O)COC(=O)c1c(-c2c(F)cccc2Cl)noc1C | -4.4 | / | / | / | / | / | /
COC(=O)c1ccccc1-n1cccc1C(=O)NP(=O)(N1CCOCC1)N1CCOCC1 | 1.7 | / | / | / | / | / | /
CC1=CC(=C2C(=O)c3ccccc3C2=O)C=C(C)O1 | 1.2 | -3.5 | -29.2 | -0.8 | 5.9 | 51.2 | /
CCc1ccc(OCC(=O)N/N=C2\CC(=O)c3ccccc32)cc1 | -16.5 | -8.8 | -38.0 | -2.4 | 31.9* | 1.0 | 2.3
CCOc1cc(/C=C2/NC(=S)NC2=O)ccc1OCc1ccc([N+](=O)[O-])cc1 | / | -7.4 | 8.6 | 25.0 | 41.0* | -18.0 | 22.4*
O=C(Cn1c(=O)oc2cc(S(=O)(=O)N3CCCC3)ccc21)Nc1cccc(C(F)(F)F)c1 | / | -8.3 | -17.8 | 5.7 | 25.6* | 20.9 | 9.3
O=c1[nH]cnc2sc3c(c12)CCCC3 | 12.9 | 3.7 | 23.0 | 3.0 | 25.9* | -39.8 | 9.5
O=C(OC(C(=O)NCc1ccc2c(c1)OCO2)c1ccncc1)c1ccc(Cl)nc1 (stereo unspecified) | -3.7 | / | / | / | / | / | /
Cn1nc(-c2ccc(N3CCN(CCO)CC3)c([N+](=O)[O-])c2)c2ccccc2c1=O | 7.3 | / | / | / | / | / | /
O=c1c(O)c(-c2cccs2)oc2ccccc12 | -6.2 | -9.1 | -134.7 | 42.3* | 23.3* | 10.6 | 11.9
CC(=O)Nc1sc2c(c1C(N)=O)CCC2 | -16.4 | -4.5 | 9.1 | 5.9 | 18.1 | 3.5 | /
CSc1ccc(-c2cc(=O)c3ccccc3o2)cc1 | 17.6 | 8.1 | 9.7 | 8.4 | 3.5 | -2.7 | /
O=C(Nc1ncccc1Cl)C(Sc1ccccc1)c1ccccc1 (stereo unspecified) | -31.5 | -9.9 | -1.7 | 10.6 | -1.1 | -12.9 | /
Clc1ccc(-c2n[nH]c3c2CCCC3)cc1 | -9.0 | / | / | / | / | / | /
CCOC(=O)Cc1[nH]nc2c1C(c1cccc(OC)c1OC)C(C#N)=C(N)O2 (stereo unspecified) | -56.7 | / | / | / | / | / | /
C=C(c1cccc2ccccc12)P(=O)(O)O | -7.0 | -3.9 | 3.8 | 6.3 | 29.4* | 6.2 | 20.2*
SMILES | E-sel TNF inh | PLK1 kinase inh | Plk1 PBD FP | Rev-RRE block | FAK inh | cytoskel mod | FAK inh conf
COc1ccccc1NC(=O)c1nn(-c2ccc(Cl)cc2)ccc1=O | -38.7 | -9.2 | -27.9 | -0.4 | 24.9* | -13.6 | 3.0
O=C(CCSCCc1ccccn1)Nc1cccc([N+](=O)[O-])c1 | -18.3 | / | / | / | / | / | /
O=C(c1ccc2nc(-c3ccco3)c(-c3ccco3)nc2c1)N1CCN(c2ncccn2)CC1 | -1.4 | -3.7 | 35.1 | -1.3 | 55.1* | 8.5 | -2.8
O=c1[nH]c2ccccc2cc1-c1noc(-c2cccnc2)n1 | 0.4 | 18.0 | -14.2 | 9.4 | 6.9 | 8.3 | /
CCCOc1ccc(N)cc1N | -14.3 | -1.8 | 1.1 | 101.0*[fluorescence artefact?] | 22.1* | -15.1 | 0.0
COc1ccc2nc(-c3ccco3)c(-c3ccco3)nc2c1 | -6.4 | 39.0 | 13.8 | 6.6 | 66.5* | -0.8 | 2.9
COc1ccc(C2C(C#N)=C(N)Oc3c2sc2nc(C)cc(C)c32)cc1 (stereo unspecified) | 18.8 | 1.4 | -16.9 | 14.8 | 28.8* | 11.6 | 10.1
Nc1c(C(=O)Nc2ccccc2)sc2nc(-c3ccco3)ccc12 | -5.3 | -1.1 | -10.3 | 36.4* | 26.0* | 3.4 | -3.4
CC(=O)Nc1ccc2[nH]c(C)cc(=O)c2c1 | 6.5 | -7.3 | -8.2 | 7.4 | 81.1* | 7.7 | 6.2
COC(=O)c1ccc(OC)cc1OCC(=O)N1CCN(c2ccc(F)cc2)CC1 | -29.3 | -9.4 | -6.2 | 6.5 | 0.0 | 4.8 | /
O=c1oc2ccccc2c(Nc2ccc3ccccc3c2)c1[N+](=O)[O-] | 0.5 | -13.6 | -4.0 | 8.8 | 23.8* | -4.5 | 5.5
Cc1cc(NC(=O)CSc2c3c(nc4ccccc24)CCC3)no1 | / | -10.2 | 21.0 | -2.9 | 26.8* | 8.9 | 8.5
COc1ccc2c3c(cccc13)N(C)N=C2C | 34.3 | 41.5 | 28.5 | 18.8 | 33.6* | 0.6 | 10.6
Cc1cccc(-n2c(CCc3ccccc3)nnc2SCC(=O)c2ccccc2)c1 | -12.9 | / | / | / | / | / | /
CCOc1ccccc1NC(=O)COC(=O)/C=C/c1ccc(OC)c(OC)c1 | -18.2 | / | / | / | / | / | /
O=[N+]([O-])c1ccc(N/N=C\c2cccn2-c2ccccc2)nc1 | -41.2 | 5.2 | -1.5 | 41.2* | 30.4* | 14.2 | 10.1
O=c1[nH]ncc2c3ccccc3n(Cc3cccc(Cl)c3)c12 | -24.8 | / | / | / | / | / | /
COc1ccc(C2OC(=O)CC2C(=O)NC2CCCCCC2)cc1OC (stereo unspecified) | / | -1.0 | -1.9 | 6.5 | 20.7* | -1.0 | 1.8
CCc1ccc(/C=C2\CN(CC)Cc3c2nc2ccccc2c3C(=O)O)cc1 | -39.8 | 6.5 | 4.0 | 39.6* | 50.6* | -5.0 | 8.1
CCOC(=O)c1c(NC(=O)CSc2nnc(-c3cccc(C)c3)n2CC)sc(C(C)=O)c1C | 13.9 | -0.5 | -2.6 | 1.2 | -17.2 | 14.5 | /
CCOC(=O)Cc1[nH]nc2c1C(c1cc(OC)ccc1OC)C(C#N)=C(N)O2 (stereo unspecified) | 0.8 | 0.1 | 7.2 | -6.5 | 24.7* | 11.8 | 6.2
COC(=O)CNC(=O)c1sc2ncn(CC(=O)Nc3ccc(C)c(Cl)c3)c(=O)c2c1C | -9.9 | / | / | / | / | / | /
CCOC(=O)c1cc(CC)sc1NC(=O)c1ccc([N+](=O)[O-])c(N2CCOCC2)c1 | 4.3 | / | / | / | / | / | /
COc1ccc(CNC(=O)c2cc3c(=O)n4ccccc4nc3n(Cc3ccco3)c2=N)cc1 | -26.2 | -12.5 | 1.7 | 17.6 | 17.1 | -16.9 | /
CCC(Sc1nc2n[nH]c(C)c2c(=N)n1-c1ccc(C)c(Cl)c1)C(=O)N1CCOCC1 (stereo unspecified) | -31.7 | / | / | / | / | / | /
Cc1c(O)c(CN2CCCC2)cc2c1oc(=O)c1ccccc12 | 5.6 | -7.5 | 5.1 | 5.2 | 40.4* | 32.8 | 11.9
CCCCCCC(=O)NC(Nc1ccc(S(N)(=O)=O)cc1)C(Cl)(Cl)Cl (stereo unspecified) | -88.2 | -0.8 | 1.5 | 5.9 | 0.5 | 3.8 | /
CCOC(=O)N1CCC(NC(=O)c2cccc3c2C(=O)N(c2ccc(OC)cc2)C3)CC1 | -18.6 | -15.7 | 17.0 | -9.8 | 43.7* | -4.6 | 11.0

Screening results (PubChem BioAssay)
